Results reported in publication PMC8688139 (Journal of medicinal chemistry, 2019).
Entries after “also recorded” stand apart in the source; their conditions may differ.

What was measured:
Cytotoxicity assay = assay type: cell-based, murine; details: mouse, 3T3-L1 cells
[1] = tested on: human visceral and subcutaneous preadipocytes; assay: Preadipocyte differentiation assay; assay type: cell-based
Outline: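 Human visceral or subcutaneous preadipocytes (≤ passage 3) plated at 100,000 cells/well and grown to confluency. Day 0: induction medium ± hydrocortisone hemisuccinate (50 µg/mL) plus vehicle (0.2% DMSO), rosiglitazone (2 µM) or test compound (50, 100 µM); non-differentiating medium as control. Differentiation medium plus treatment from 48 h, refreshed every 48–72 h for 9–14 days. Fixed in 10% buffered formaldehyde; Oil Red O relatively quantified.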

[2] = tested on: Normal mouse fibroblast (ATCC: CRL-2907); assay: Nascent; assay type: cell-based; details: CA 50 μM, 2 h
Outline: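 Mouse embryonic fibroblasts (CRL-2907) seeded at 2 × 10^4/well on 1% gelatin-coated slides and cultured 12 h at 37 °C in phenol red–free IMDM with 10% FBS. Test compound (50 µM) or DMSO given 2 h before click labelling with an alkyne o-propargyl-puromycin probe. Cycloheximide (20 nM, 30 min prior) served as positive control. Confocal imaging at 20×; whole-image montage quantified.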

11β-HSD2 = details: cited from earlier work
3T3-L1 preadipocytes = assay: Preadipocyte differentiation assay; assay type: cell-based, murine
Outline: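 3T3-L1 cells (passages 1–16) seeded at 2.5 × 10^5/well on 0.1% gelatin. Day 0, 24 h after near-confluence: switched to induction DMEM (high glucose, 10% FBS, 0.5 mM IBMX). After 48 h: DMEM + 10% FBS + 10 µg/mL insulin. Negative control kept in non-differentiating medium; positive control differentiating medium + DMSO. Test compound 50–100 µM; run to day 7–10. Oil Red O stained; extracted dye read at 462 nm.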

[3] = tested on: 3T3-L1 adipogenesis gene transcripts; assay: qRT-PCR gene expression during 3T3-L1 adipogenesis; assay type: cell-based, murine
Outline: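 Steady-state transcript levels measured by qRT-PCR in 3T3-L1 cells going through the induction/insulin differentiation protocol, on days 0, 1, 2 and 7. Treated cells compared with differentiating-medium and non-differentiating-medium controls.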

Human GR = molecular target: T1, Human GR (Homo sapiens, UniProt P04150); assay: Human glucocorticoid receptor; assay type: cell-based; details: transiently GR-transfected MDA-MB-231 cells, 100 nM dexamethasone, 50 μM CA
T1 sequence (P04150 1-777): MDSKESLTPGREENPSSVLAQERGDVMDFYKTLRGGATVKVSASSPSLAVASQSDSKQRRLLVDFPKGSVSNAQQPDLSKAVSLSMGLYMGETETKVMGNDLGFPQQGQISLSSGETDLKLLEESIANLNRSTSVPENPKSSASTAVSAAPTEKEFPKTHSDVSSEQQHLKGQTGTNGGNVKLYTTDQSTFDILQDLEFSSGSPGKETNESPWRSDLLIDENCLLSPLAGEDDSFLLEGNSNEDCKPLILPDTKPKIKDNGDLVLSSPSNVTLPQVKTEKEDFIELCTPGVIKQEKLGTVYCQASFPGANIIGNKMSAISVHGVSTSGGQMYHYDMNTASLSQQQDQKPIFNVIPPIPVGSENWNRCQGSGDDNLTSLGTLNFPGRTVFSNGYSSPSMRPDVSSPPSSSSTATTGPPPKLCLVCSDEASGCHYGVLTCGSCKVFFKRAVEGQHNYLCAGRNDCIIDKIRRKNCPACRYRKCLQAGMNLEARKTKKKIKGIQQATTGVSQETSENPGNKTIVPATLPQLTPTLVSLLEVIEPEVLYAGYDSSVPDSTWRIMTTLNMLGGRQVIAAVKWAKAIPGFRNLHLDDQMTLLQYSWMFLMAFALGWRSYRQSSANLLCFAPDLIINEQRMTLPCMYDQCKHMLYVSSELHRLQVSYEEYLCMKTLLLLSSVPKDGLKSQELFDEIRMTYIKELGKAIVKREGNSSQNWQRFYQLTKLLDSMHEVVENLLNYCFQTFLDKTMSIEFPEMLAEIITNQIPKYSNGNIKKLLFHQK
Outline: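 MDA-MB-231 cells transiently transfected, via Lipofectin, with a GR response element–luciferase reporter or a negative-control reporter. Seeded at 5000 cells/well for 12 h at 37 °C, then switched to phenol red–free DMEM with 2% charcoal-stripped FBS. Test compound (50 µM) or DMSO added 1 h before 100 nM dexamethasone induction; 4 h treatment. Luciferase luminescence read; n = 3, means ± SEM.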

[4] = tested on: 11β-HSD1, PPARγ, PGC-1α protein expression in 3T3-L1; assay: Western blot analysis during 3T3-L1 adipogenesis; assay type: cell-based, murine
Outline: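 3T3-L1 cells in non-differentiating medium, differentiating medium, differentiating medium + rosiglitazone, or differentiating medium + test compound (50 µM); sampled on days 3 and 7. Lysed in Tris/NaCl/EDTA/EGTA buffer with Triton X-100, deoxycholate, SDS, glycerol and protease/phosphatase inhibitors. 30 µg total protein loaded; tubulin used as loading control. Bands quantified; n = 3, means ± SEM.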

[5] = tested on: 11β-HSD1 in J774.1 macrophage; details: LPS activated murine J774.1 macrophage; cited from earlier work
3T3-L1 cells = assay: Mitochondria evaluation by confocal microscopy; assay type: cell-based, murine; details: 3T3-L1 adipogenesis assay, day 7, CA 50 μM
Outline: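 3T3-L1 cells put through the adipogenesis protocol in 8-well chambers, test compound 50 µM. On day 7, live cells stained with MitoTracker Deep Red (50 nM final) and Hoechst 33342, PBS-washed, and imaged by spinning-disk confocal at 63×. Mean mitochondrial tracker intensity quantified.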

3T3-L1 = assay: Cytotoxicity assay; assay type: cell-based, murine; details: 3T3-L1; tested concentrations up to 1mM
Human PPARγ = molecular target: T2, Human PPARγ (Homo sapiens, UniProt P37231); assay: Human PPARγ reporter antagonist assay; assay type: cell-based; details: stimulation by rosiglitazone (20 nM); 40 μM to 2 nM
T2 sequence (P37231 238-505 limits assumed): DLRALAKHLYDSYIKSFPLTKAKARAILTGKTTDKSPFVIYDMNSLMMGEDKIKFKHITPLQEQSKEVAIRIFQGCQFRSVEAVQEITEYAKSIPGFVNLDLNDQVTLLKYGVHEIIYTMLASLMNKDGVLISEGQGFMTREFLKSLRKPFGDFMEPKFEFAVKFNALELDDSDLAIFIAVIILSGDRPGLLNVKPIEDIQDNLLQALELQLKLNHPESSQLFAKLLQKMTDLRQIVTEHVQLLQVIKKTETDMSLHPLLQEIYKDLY

Human 11β-HSD1 = Human 11β-HSD1 (Homo sapiens, UniProt P28845, C272S); assay: Biochemical assay of 11β-HSD1; details: 11β-HSD1 Ki
Sequence of Human 11β-HSD1 (P28845 24-292 C272S): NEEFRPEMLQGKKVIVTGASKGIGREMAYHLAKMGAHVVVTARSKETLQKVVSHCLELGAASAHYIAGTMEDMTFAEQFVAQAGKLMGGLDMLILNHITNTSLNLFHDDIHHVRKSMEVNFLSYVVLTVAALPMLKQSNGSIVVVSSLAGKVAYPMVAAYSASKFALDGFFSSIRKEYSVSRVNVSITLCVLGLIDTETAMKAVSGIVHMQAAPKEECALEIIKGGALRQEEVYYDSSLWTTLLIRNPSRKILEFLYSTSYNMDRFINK

Solubility = assay type: physicochemical

Q: For `CC1=CC[C@@]2(C[C@H]1O)[C@@H](C(C)C)CC[C@H]2C(=O)O` (single isomer, unassigned) [ent-1, (−)-Colletoic Acid], which EC50 at 72 h (Cytotoxicity assay) is on record?
A: > 500 µM

Q: Which “effect when added at day 3 after induction” value ([1]; human preadipocytes) does the source give for `CC1=CC[C@@]2(C[C@@H]1O)[C@@H](C(=O)O)CC[C@H]2C(C)C` [Compound 1, (+)-colletoic acid] here?
A: no quantifiable effect

Q: And the “inhibition of adipogenesis in human preadipocytes” value ([1]; human visceral and subcutaneous preadipocytes, 10–14 days, CA 50–100 μM)?
A: modest inhibition of adipogenesis

Q: And the “global protein synthesis compared to DMSO control” value [2]?
A: No significant changes

Q: What about the 11β-HSD2 inhibition (11β-HSD2) of the same molecule?
A: no observable 11β-HSD2 inhibition

Q: What about the “effect on adipogenesis when added after day 3” value (3T3-L1 preadipocytes; 3T3-L1) of the same molecule?
A: little to no significant effect

Q: What about the “inhibition of adipogenesis (Oil Red O staining)” value (3T3-L1 preadipocytes; 3T3-L1, 7 days, compound added at induction, CA 50–100 μM) of the same molecule?
A: clearly inhibited adipogenesis

Q: And the “lipid droplets (LipidTox) compared to NDM control cells” value (3T3-L1 preadipocytes; 3T3-L1, CA 50 μM)?
A: no significant difference

Q: And the “FABP4 and FASN mRNA expression, lower than in differentiated control cells” value ([3]; 3T3-L1)?
A: at least 10 fold

Q: And the “PGC-1α mRNA expression, differentiated control cells versus CA-treated cells” value ([3]; 3T3-L1)?
A: at least ten-fold greater

Q: And the “C/EBPα, β and δ mRNA expression” value ([3]; 3T3-L1, day 1–2, vs differentiated control)?
A: significant reduction

Q: What about the “PPARγ and PGC-1α mRNA expression level” value ([3]; 3T3-L1, vs differentiated cells) of the same molecule?
A: greatly reduced

Q: What about the “11β-HSD1 mRNA expression” value ([3]; 3T3-L1, vs differentiated control cells) of the same molecule?
A: reduced

Q: And the GR activation (Human GR)?
A: did not inhibit GR activation

Q: What about the “PGC-1α, 11β-HSD1 and PPARγ protein expression” value ([4]; 3T3-L1, day 3, CA 50 μM) of the same molecule?
A: No significant change

Q: And the “PGC-1α, 11β-HSD1 and PPARγ protein expression” value ([4]; 3T3-L1, day 7, CA 50 μM)?
A: down-regulation

Q: What about the “conversion of [3H]-cortisone to [3H]-cortisol” value [5] of the same molecule?
A: inhibits the conversion

Q: And the “mitochondrial mass (mitochondrial tracker mean intensity)” value (3T3-L1 cells)?
A: less mitochondrial mass

Q: What about the “cytotoxicity (cell viability)” value (3T3-L1) of the same molecule?
A: no cytotoxicity

Q: What about the EC50 at 72 h (Cytotoxicity assay) of the same molecule?
A: > 500 µM

Q: And the PPARγ antagonistic activity (Human PPARγ)?
A: no quantifiable PPARγ antagonistic activity

Q: For `CC1(C)[C@@H](OC(=O)CCC(=O)O)CC[C@]2(C)[C@H]3C(=O)C=C4[C@@H]5C[C@@](C)(C(=O)O)CC[C@]5(C)CC[C@@]4(C)[C@]3(C)CC[C@@H]12` [Compound 4, carbenoxolone, reference compound], which EC50 at 72 h (Cytotoxicity assay) is on record?
A: > 500 µM

Q: With `COC(=O)[C@H]1CC[C@@H](C(C)C)[C@@]12CC=C(C)[C@@H](O)C2` [Compound 5] as the molecule, how does the EC50 at 72 h (Cytotoxicity assay) read?
A: > 500 µM

Q: With `CC1=CC[C@@]2(C[C@@H]1O)[C@@H](C(N)=O)CC[C@H]2C(C)C` [Compound 6] as the molecule, how does the EC50 at 72 h (Cytotoxicity assay) read?
A: > 500 µM

Q: Which EC50 at 72 h (Cytotoxicity assay) does the source give for `CC1=CC[C@@]2(C[C@@H]1O)[C@H](C(=O)O)CC[C@H]2C(C)C` [Compound 7] here?
A: > 500 µM

Q: For `CC(=O)O[C@H]1C[C@]2(CC=C1C)[C@@H](C(=O)O)CC[C@H]2C(C)C` [Compound 8], which EC50 at 72 h (Cytotoxicity assay) is on record?
A: > 500 µM

Q: Which EC50 at 72 h (Cytotoxicity assay) does the source give for `CC1=CC[C@@]2(CC1=O)[C@@H](C(=O)O)CC[C@H]2C(C)C` [Compound 9] here?
A: > 500 µM

Q: Which EC50 at 72 h (Cytotoxicity assay) does the source give for `CC1=CC[C@@]2([C@H](O)C1)[C@@H](C(=O)O)CC[C@H]2C(C)C` [Compound 10] here?
A: > 500 µM

Q: Which EC50 at 72 h (Cytotoxicity assay) does the source give for `CC(=O)O[C@@H]1C[C@@](C)(O)CC[C@]12[C@@H](C(=O)O)CC[C@H]2C(C)C` [Compound 11] here?
A: > 500 µM

Q: With `CC(C)[C@@H]1CC[C@H](C(=O)O)[C@]12C[C@@H](O)[C@@](C)(O)[C@@H](O)C2` [Compound 12] as the molecule, how does the EC50 at 72 h (Cytotoxicity assay) read?
A: > 500 µM

Q: Which EC50 at 72 h (Cytotoxicity assay) does the source give for `C=C1CC[C@@]2(C(OC)[C@@H]1O)[C@@H](C(=O)O)CC[C@H]2C(C)C` (stereo partly shown) [Compound 13] here?
A: > 500 µM

Q: For `C=C1CC[C@@]2(C[C@@H]1OC(C)=O)[C@@H](C(=O)O)CC[C@H]2C(C)C` [Compound 14], which EC50 at 72 h (Cytotoxicity assay) is on record?
A: > 500 µM

Q: For `C=C1CC[C@@]2(C[C@@H]1O)[C@@H](C(=O)O)CC[C@H]2C(C)C` [Compound 15], which EC50 at 72 h (Cytotoxicity assay) is on record?
A: > 500 µM

Q: For `C=C1CC[C@]2(C[C@@H]1O)[C@H](C)CC[C@@H]2C(=O)O` [Compound 16], which “activity relative to compound 15” value (Human 11β-HSD1) is on record?
A: five-fold less activity

Q: What about the EC50 at 72 h (Cytotoxicity assay) of the same molecule?
A: > 500 µM

Q: Which EC50 at 72 h (Cytotoxicity assay) does the source give for `CC1=CC[C@@]2([C@H](O)C1)[C@@H](C(=O)O)CC[C@H]2C1CCCCC1` [Compound 18] here?
A: > 500 µM

Q: Which solubility properties (Solubility) does the source give for `CC1=CC[C@@]2(C=C1)[C@@H](C(=O)O)CC[C@H]2C1CCCCC1` [Compound 19] here?
A: acceptable and similar to CA

Q: With `CC1=CC[C@@]2(C[C@@H]1O)[C@@H](C(=O)O)CC[C@H]2C1CCCCC1` [Compound 20] as the molecule, how does the “increase of potency over CA” value (Human 11β-HSD1) read?
A: three-fold increase of potency; also recorded: three-fold increase in potency

Q: And the solubility properties (Solubility)?
A: acceptable and similar to CA

Q: What about the EC50 at 72 h (Cytotoxicity assay) of the same molecule?
A: > 500 µM
